M4 PAM – potentiates acetylcholine response at human M4 receptor; P08173; CHO-K1 hM4/Gqi5, Fluo-8 calcium fluorescence, ACh EC20; 0% = ACh EC20, 100% = maximal ACh; activation, % at 3 µM; 360,000 compounds, 0.4% hits;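 active = activation above its plate's cutoff, the mean activation of sample wells plus 3 SD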
CHRM5 PAM – CHRM5 positive allosteric modulation. CHO-K1 hM5, Fluo-8 calcium, ACh EC20 PAM; 0% = ACh EC20, 100% = ACh EC100. AID 624038. 360,000 compounds, 0.3% hits. activation, % at 3 µM;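 active = activation above the run cutoff, the mean activation of all test compounds plus 3 SD, cut at about 18% in these data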
Target sequence (P08912 whole entry, looked up): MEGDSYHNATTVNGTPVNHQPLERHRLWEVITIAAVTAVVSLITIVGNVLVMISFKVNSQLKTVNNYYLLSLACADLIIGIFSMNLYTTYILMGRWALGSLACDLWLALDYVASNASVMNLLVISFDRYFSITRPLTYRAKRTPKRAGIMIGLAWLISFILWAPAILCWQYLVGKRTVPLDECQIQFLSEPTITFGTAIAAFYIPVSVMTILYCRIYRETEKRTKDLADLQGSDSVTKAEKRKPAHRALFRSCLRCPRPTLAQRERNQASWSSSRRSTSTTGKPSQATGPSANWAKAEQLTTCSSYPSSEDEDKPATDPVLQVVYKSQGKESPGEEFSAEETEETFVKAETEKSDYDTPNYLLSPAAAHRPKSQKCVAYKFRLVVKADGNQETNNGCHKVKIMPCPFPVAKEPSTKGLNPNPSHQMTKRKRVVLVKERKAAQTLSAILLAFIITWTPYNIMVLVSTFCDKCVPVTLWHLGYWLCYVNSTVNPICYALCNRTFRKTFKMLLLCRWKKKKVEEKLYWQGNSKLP
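Test system: CHO-K1 hM5 cells / Doses: single-point, 3 µM nominal / Times: Post-acetylcholine fluorescence recording 140 s / Technique: Fluo-8 calcium fluorescence / Measure: Max/basal fluorescence ratio as % of EC20–EC100 ACh window / Benchmarks: low control EC20 acetylcholine (0%), high control EC100 acetylcholine (100%) / Replicates: one well per compound, no replicates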
CHRM4 agonist – agonists of human muscarinic M4 receptor (CHRM4). P08173. CHO-K1 hM4/Gqi5, Fluo-8 calcium fluorescence; vehicle 0%, full acetylcholine response 100%. activation, % at 3 µM. 360,000 compounds, 0.14% hits. AID 624127;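 active = activation above the run mean over all test wells plus 3 SD, cut at about 32% in these data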;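 also: peak over basal fluorescence ratio per well then scaled between controls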
M5 antag – blocks acetylcholine activation of human M5 receptor. P08912. CHO-hM5 cells, Fluo-8 calcium fluorescence, ACh EC80. inhibition, % at 3 µM. 360,000 compounds, 0.59% hits. AID 624040;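 active = inhibition above a per-plate cutoff, the mean of that plate's test compounds plus 3 SD, cut at about 27% in these data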
M4 antag – blocks acetylcholine activation of human M4 receptor. 360,000 compounds, 0.73% hits. inhibition, % at 3 µM. CHO-hM4 cells, ACh EC80, Fluo-8 calcium fluorescence. P08173;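 active = inhibition above its plate's cutoff, the mean inhibition of sample wells plus 3 SD, cut at about 27% in these data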
M5 ag – agonists of human muscarinic M5 receptor (CHRM5); CHO-K1 hM5 cells, Fluo-8 calcium fluorescence; 0% DMSO wells, 100% maximal acetylcholine response; activation, % at 3 µM; 360,000 compounds, 0.19% hits; AID 624037;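 active = activation above the run's mean over test compounds plus 3 SD, cut at about 23% in these data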;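 also: signal is peak over basal fluorescence ratio across the kinetic read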
Large screens that a line does not name were inactive. Rows were chosen to be rich in hits. Some 1.8% of all compounds tested hit in one or more screens of this group.

COc1cc(/C=C2/SC(=S)N(c3c(C)n(C)n(-c4ccccc4)c3=O)C2=O)ccc1O	M5 ag 29
Oc1c(Cl)cc(Cl)cc1CNc1ccccn1	none
COC(=O)NNC(=O)c1ccc(Cl)cc1Cl	none
Nc1c(C(=O)Nc2nccs2)sc2nc(-c3cccs3)cc(C(F)(F)F)c12	M5 antag 34
CCCNC(=O)C1(C)CCCN(Cc2ccc(C)cc2)C1 (configuration not stated)	none
CCCCN1C(=O)/C(=C/C=C2\SCCN2C)SC1=S	M5 ag 40
CCN(CC)CCNC(=O)c1ccc(NC(C)=O)cc1	none
O=C(C(Cc1ccccc1)n1cccc1)N1CCN(c2ccccc2)CC1 (configuration not stated)	none
O=C(NNC(=S)Nc1cccc(C(F)(F)F)c1)c1cccc(Cl)c1	M5 antag 46
COCCNc1nc(NCc2cccs2)nc2ccsc12	CHRM4 agonist 158.7, M5 antag 81.1, M4 antag 91.7, M5 ag 95.7
O=C(OCCN1CCOCC1)c1ccc(Cl)cc1Cl	M4 PAM 14.6
CC1(C(=O)NS(=O)(=O)Cc2cccc(Cl)c2)CCN1C(=O)CCc1cccs1 (configuration not stated)	none
Cc1ccc(S(=O)(=O)n2cccc2/C=C/[N+](=O)[O-])cc1	none
COCCNC(=O)C1(C)CCCN(C(=O)c2ccc(C(F)(F)F)cc2)C1 (configuration not stated)	none
Cn1cnnc1SCCC(=O)Nc1ccccc1	M4 PAM 37.5
COC(=O)[C@@]12C[C@@H](CC(=O)NCc3cccc(C(F)(F)F)c3)C(=O)N(CCc3ccc(OC)c(OC)c3)C1=CCC(C)(C)C2	CHRM4 agonist 33, M4 antag 27
COC(=O)CCCCCN1C(=O)NC(C2CC2)C(C(=O)OCc2ccccc2)=C1C (configuration not stated)	M5 antag 29.4
CCOc1cc(/C=C2\SC(=S)N(C(C(=O)O)c3ccccc3)C2=O)ccc1O (configuration not stated)	CHRM4 agonist 52, M5 ag 61
CC[n+]1c(C)sc2c(C)cc(C)cc21	CHRM5 PAM 27
O=C(/C=C/c1cccc(O)c1)c1cccnc1	none
CC(C)NC(=O)NC(=O)COC(=O)C1CCCN1C(=O)c1cccs1 (configuration not stated)	none
O=C(C1=C[C@H](c2coc3ccccc3c2=O)C[C@H](OCCCCO)O1)N1CCN(Cc2ccccc2)CC1	M5 antag 62.5
CC1Oc2ccccc2N(CC(=O)NCc2ccccc2)C1=O (configuration not stated)	M4 PAM 23.4
NC(c1csc(Nc2ncccn2)n1)c1ccccc1Cl (configuration not stated)	none
Cc1onc(-c2c(F)cccc2Cl)c1C(=O)Nc1cc(S(=O)(=O)N2CCCCC2)ccc1O	M4 antag 27
Cc1ccc(C(=O)NNC(=S)NC(=O)c2ccc(Cl)cc2)cc1	CHRM4 agonist 131, M4 antag 33, M5 ag 98
Cc1ccccc1-c1cnc(C(O)c2c(C)ccc3ccccc23)[nH]1 (configuration not stated)	none
COc1ccccc1N1CCN(Cc2cn[nH]c2-c2ccc(F)cc2)CC1	M5 ag 40.0
C1=CC2CC1CC2CN1CCN(c2ccccc2)CC1 (configuration not stated)	none
Cc1nc2ccccn2c(=O)c1NC(=O)c1ccc2c(c1)OCO2	none
Cc1nn(CC(=O)NCc2ccccc2)c(C)c1[N+](=O)[O-]	none
Cc1oc2c(CN3CCCC3)c(O)ccc2c(=O)c1-c1ccc(Cl)cc1	M4 antag 70
CCCCN1CCCCC1(C)C(=O)NCc1cccc(OC)c1 (configuration not stated)	none
COc1ccc(NC(=O)CSc2nnnn2C)cc1	none
NC(=O)CC(NC(=O)Cc1cccc2ccccc12)c1ccc(NC2CCCC2)c([N+](=O)[O-])c1 (configuration not stated)	none
Clc1ccc2c(c1)C(N1CCNCC1)Cc1ccccc1S2 (configuration not stated)	M5 antag 97, M4 antag 82
Oc1ccc(Cl)cc1CNCc1ccc(Cl)cc1	none
OCCC1CN(Cc2c(F)cccc2Cl)CCN1C1CCCC1 (configuration not stated)	M4 antag 26

Source: PubChem BioAssay
